Measurements: ChEMBL document CHEMBL1667763, “4-anilinoquinoline triazines: a novel class of hybrid antimalarial agents” (Eur J Med Chem, 2011)
In brackets after ≈: the same amount, converted by molar mass. One block for each molecule: values may come before it. Activity calls are given as the source filed them. No cut-off for these calls is given here.

Experiments:
Plasmodium falciparum = test: Antimalarial activity against chloroquine-sensitive Plasmodium falciparum 3D7 infected in erythrocytes after 72 hrs by syber green 1 assay; settings: 3D7, 72 h
[1] = test system: Plasmodium falciparum 3D7; test: Selectivity index, IC50 for african green monkey Vero cells to IC50 for Plasmodium falciparum 3D7
Plasmodium yoelii [2] = test: Antimalarial activity against chloroquine-resistant Plasmodium yoelii N-67 infected in Swiss mouse assessed as suppression of parasitaemia level at 50 mg/kg, po qd for 4 days; type: functional
Procedure, shortened: (§1)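 Swiss mice (22±2 g), groups of five, inoculated with 1×10^6 P. yoelii N-67 parasitized RBC on day 0; compounds as aqueous suspension with a few drops Tween 80, given orally in 0.1 mL once daily days 0–3. Parasitemia from thin blood smears days 4–6, group mean % suppression vs untreated controls; survivors counted on day 28.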

Plasmodium yoelii [3] = test: Antimalarial activity against chloroquine-resistant Plasmodium yoelii N-67 infected in Swiss mouse assessed as suppression of parasitaemia level at 50 mg/kg, ip qd for 4 days; type: functional; settings: route intraperitoneal
Procedure, shortened: as §1, with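 “intraperitoneally” for “orally”, “0.2” for “0.1”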

Plasmodium yoelii [4] = test: Antimalarial activity against chloroquine-resistant Plasmodium yoelii N-67 infected in Swiss mouse assessed as mouse survival at 50 mg/kg, ip qd for 4 days; type: functional, organism-based; parameters: dose 50 mg/kg
Procedure, shortened: as §1, with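 “intraperitoneally” for “orally”, “0.2” for “0.1”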

Plasmodium yoelii [5] = test: Antimalarial activity against chloroquine-resistant Plasmodium yoelii N-67 infected in Swiss mouse assessed as mouse survival at 100 mg/kg, po qd for 4 days; type: functional, organism-based; parameters: dose 100 mg/kg
Procedure, shortened: as §1

Plasmodium yoelii [6] = test: Antimalarial activity against chloroquine-resistant Plasmodium yoelii N-67 infected in Swiss mouse assessed as suppression of parasitaemia level at 100 mg/kg, po qd for 4 days; type: functional
Procedure, shortened: as §1

Plasmodium yoelii [7] = test: Antimalarial activity against chloroquine-resistant Plasmodium yoelii N-67 infected in Swiss mouse assessed as suppression of parasitaemia level at 25 mg/kg, ip qd for 4 days; type: functional; settings: route intraperitoneal
Procedure, shortened: as §1, with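 “intraperitoneally” for “orally”, “0.2” for “0.1”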

Plasmodium yoelii [8] = test: Antimalarial activity against chloroquine-resistant Plasmodium yoelii N-67 infected in Swiss mouse assessed as mouse survival at 25 mg/kg, ip qd for 4 days; type: functional, organism-based; parameters: dose 25 mg/kg
Procedure, shortened: as §1, with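 “intraperitoneally” for “orally”, “0.2” for “0.1”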

Plasmodium yoelii [9] = test: Antimalarial activity against chloroquine-resistant Plasmodium yoelii N-67 infected in Swiss mouse assessed as mouse survival at 50 mg/kg, po qd for 4 days; type: functional, organism-based; parameters: dose 50 mg/kg
Procedure, shortened: as §1

[10] = Inhibition of beta-hematin formation after 16 hrs; type: functional
Procedure, shortened: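 Plasma came from male Swiss mice (15–20 g) infected with 1 × 10⁵ infected RBCs. Blood was drawn at 50% parasitemia by cardiac puncture into 2.0% citrate and spun at 4 °C. Hemin substrate ([…]) and compound were incubated in 100 mM acetate buffer, pH 5.1, at 37 °C for 16 h with shaking. The pellet was washed in SDS buffers. IC50 was the mean of three experiments in triplicate.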

Compound: CCN1CCN(c2nc(Nc3ccc(Nc4ccnc5cc(Cl)ccc45)cc3)nc(N3CCCCC3)n2)CC1
IC50 (Plasmodium falciparum): 29.7 nM | Selectivity Index [1]: 124.85 | Activity (Plasmodium yoelii [2]): 100% | Activity (Plasmodium yoelii [3]): 100% | Activity (Plasmodium yoelii [4]): Active | Activity (Plasmodium yoelii [5]): Active | Activity (Plasmodium yoelii [6]): 100% | Activity (Plasmodium yoelii [7]): 100% | Activity (Plasmodium yoelii [8]): inactive | Activity (Plasmodium yoelii [9]): inactive | IC50 [10]: 2.79 µg/mL (≈ 5.13 µM)

Compound: CCCCNc1nc(Nc2ccc(C)cc2)nc(Nc2ccc(Nc3ccnc4cc(Cl)ccc34)cc2)n1
IC50 (Plasmodium falciparum): 44.5 nM | Selectivity Index [1]: 101.03

Compound: Cc1ccc(Nc2nc(NCCCN3CCOCC3)nc(Nc3ccc(Nc4ccnc5cc(Cl)ccc45)cc3)n2)cc1
IC50 (Plasmodium falciparum): 7.03 nM | Selectivity Index [1]: 610.98 | Activity (Plasmodium yoelii [3]): 100% | Activity (Plasmodium yoelii [4]): inactive | IC50 [10]: 2.85 µg/mL (≈ 4.78 µM)

Compound: Cc1ccccc1Nc1nc(N)nc(Nc2ccc(Nc3ccnc4cc(Cl)ccc34)cc2)n1
IC50 (Plasmodium falciparum): 29.6 nM | Selectivity Index [1]: 163.54

Compound: Clc1ccc2c(Nc3ccc(Nc4nc(NCc5ccccc5)nc(Nc5ccccc5)n4)cc3)ccnc2c1
IC50 (Plasmodium falciparum): 33.6 nM | Selectivity Index [1]: 151.04

Compound: Clc1ccc2c(Nc3ccc(Nc4nc(NCc5ccccc5)nc(N5CCCCC5)n4)cc3)ccnc2c1
IC50 (Plasmodium falciparum): 235 nM | Selectivity Index [1]: 98.42

Compound: CCN1CCN(c2nc(Nc3ccccc3)nc(Nc3cccc(Nc4ccnc5cc(Cl)ccc45)c3)n2)CC1
IC50 (Plasmodium falciparum): 60.1 nM | Selectivity Index [1]: 90.51

Compound: Clc1ccc2c(Nc3ccc(Nc4nc(NCCCN5CCOCC5)nc(N5CCCCC5)n4)cc3)ccnc2c1
IC50 (Plasmodium falciparum): 23.1 nM | Selectivity Index [1]: 170.18 | Activity (Plasmodium yoelii [2]): 100% | Activity (Plasmodium yoelii [3]): 100% | Activity (Plasmodium yoelii [4]): Active | Activity (Plasmodium yoelii [5]): Active | Activity (Plasmodium yoelii [6]): 100% | Activity (Plasmodium yoelii [7]): 100% | Activity (Plasmodium yoelii [8]): inactive | Activity (Plasmodium yoelii [9]): inactive | IC50 [10]: 2.71 µg/mL (≈ 4.72 µM)

Compound: Cc1ccc(Nc2nc(Nc3ccc(Nc4ccnc5cc(Cl)ccc45)cc3)nc(NC3CCCCC3)n2)cc1
IC50 (Plasmodium falciparum): 74 nM | Selectivity Index [1]: 137.42

Compound: Cc1ccc(Nc2nc(Nc3cccc(Nc4ccnc5cc(Cl)ccc45)c3)nc(N3CCN(C)CC3)n2)cc1
IC50 (Plasmodium falciparum): 43.2 nM | Selectivity Index [1]: 226.18

Compound: Clc1ccc2c(Nc3ccc(Nc4nc(Nc5ccccc5)nc(NC5CCCCC5)n4)cc3)ccnc2c1
IC50 (Plasmodium falciparum): 64.8 nM | Selectivity Index [1]: 76.97

Compound: Cc1ccc(Nc2nc(NCCCN3CCOCC3)nc(Nc3cccc(Nc4ccnc5cc(Cl)ccc45)c3)n2)cc1
IC50 (Plasmodium falciparum): 34.6 nM | Selectivity Index [1]: 321.48 | Activity (Plasmodium yoelii [3]): 100% | Activity (Plasmodium yoelii [4]): inactive | IC50 [10]: 2.7 µg/mL (≈ 4.53 µM)

Compound: CCN1CCN(c2nc(Nc3ccc(C)cc3)nc(Nc3cccc(Nc4ccnc5cc(Cl)ccc45)c3)n2)CC1
IC50 (Plasmodium falciparum): 41 nM | Selectivity Index [1]: 229.5

Compound: Cc1ccccc1Nc1nc(NCc2ccccc2)nc(Nc2ccc(Nc3ccnc4cc(Cl)ccc34)cc2)n1
IC50 (Plasmodium falciparum): 27.8 nM | Selectivity Index [1]: 2129.68

Compound: Cc1ccccc1Nc1nc(NCCCN2CCOCC2)nc(Nc2ccc(Nc3ccnc4cc(Cl)ccc34)cc2)n1
IC50 (Plasmodium falciparum): 13.4 nM | Selectivity Index [1]: 418.75

Compound: Clc1ccc2c(Nc3ccc(Nc4nc(NC5CCCCC5)nc(N5CCCCC5)n4)cc3)ccnc2c1
IC50 (Plasmodium falciparum): 313 nM | Selectivity Index [1]: 189.52

Compound: CCN(CC)CCNc1nc(Nc2ccc(Nc3ccnc4cc(Cl)ccc34)cc2)nc(N2CCCCC2)n1
IC50 (Plasmodium falciparum): 38.8 nM | Selectivity Index [1]: 59.71

Compound: Cc1ccccc1Nc1nc(Nc2ccc(Nc3ccnc4cc(Cl)ccc34)cc2)nc(N2CCN(C)CC2)n1
IC50 (Plasmodium falciparum): 18.9 nM | Selectivity Index [1]: 16.33

Compound: CNc1nc(Nc2ccccc2)nc(Nc2ccc(Nc3ccnc4cc(Cl)ccc34)cc2)n1
IC50 (Plasmodium falciparum): 19 nM | Selectivity Index [1]: 290.68

Compound: Nc1nc(Nc2ccccc2)nc(Nc2ccc(Nc3ccnc4cc(Cl)ccc34)cc2)n1
IC50 (Plasmodium falciparum): 41.5 nM | Selectivity Index [1]: 132.63

Compound: CCCCNc1nc(Nc2ccc(Nc3ccnc4cc(Cl)ccc34)cc2)nc(Nc2ccccc2C)n1
IC50 (Plasmodium falciparum): 31.5 nM | Selectivity Index [1]: 821.15 | Activity (Plasmodium yoelii [3]): 100% | Activity (Plasmodium yoelii [4]): inactive | IC50 [10]: 2.96 µg/mL (≈ 5.64 µM)

Compound: CCCCNc1nc(Nc2ccccc2)nc(Nc2cccc(Nc3ccnc4cc(Cl)ccc34)c2)n1
IC50 (Plasmodium falciparum): 26.3 nM | Selectivity Index [1]: 156.25 | Activity (Plasmodium yoelii [3]): 100% | Activity (Plasmodium yoelii [4]): inactive | IC50 [10]: 2.55 µg/mL (≈ 4.99 µM)

Compound: CCN(CC)CCNc1nc(Nc2ccc(Nc3ccnc4cc(Cl)ccc34)cc2)nc(Nc2ccccc2C)n1
IC50 (Plasmodium falciparum): 26.1 nM | Selectivity Index [1]: 136.49

Compound: CCCCNc1nc(Nc2ccccc2)nc(Nc2ccc(Nc3ccnc4cc(Cl)ccc34)cc2)n1
IC50 (Plasmodium falciparum): 18.5 nM | Selectivity Index [1]: 287.22 | Activity (Plasmodium yoelii [3]): 100% | Activity (Plasmodium yoelii [4]): inactive | IC50 [10]: 3.08 µg/mL (≈ 6.03 µM)

Compound: Clc1ccc2c(Nc3ccc(Nc4nc(NCCCN5CCOCC5)nc(Nc5ccccc5)n4)cc3)ccnc2c1
IC50 (Plasmodium falciparum): 3.01 nM | Selectivity Index [1]: 154.29 | Activity (Plasmodium yoelii [3]): 100% | Activity (Plasmodium yoelii [4]): Active | Activity (Plasmodium yoelii [5]): inactive | Activity (Plasmodium yoelii [6]): 100% | Activity (Plasmodium yoelii [7]): 100% | Activity (Plasmodium yoelii [8]): inactive | IC50 [10]: 2.98 µg/mL (≈ 5.12 µM)

Compound: CCN(CC)CCNc1nc(Nc2ccccc2)nc(Nc2cccc(Nc3ccnc4cc(Cl)ccc34)c2)n1
IC50 (Plasmodium falciparum): 292 nM | Selectivity Index [1]: 135.37

Compound: Clc1ccc2c(Nc3cccc(Nc4nc(NCCCN5CCOCC5)nc(Nc5ccccc5)n4)c3)ccnc2c1
IC50 (Plasmodium falciparum): 111 nM | Selectivity Index [1]: 90.51

Compound: Cc1ccc(Nc2nc(NCc3ccccc3)nc(Nc3ccc(Nc4ccnc5cc(Cl)ccc45)cc3)n2)cc1
IC50 (Plasmodium falciparum): 63.5 nM | Selectivity Index [1]: 79.44

Compound: CCN1CCN(c2nc(Nc3ccc(Nc4ccnc5cc(Cl)ccc45)cc3)nc(Nc3ccccc3C)n2)CC1
IC50 (Plasmodium falciparum): 102 nM | Selectivity Index [1]: 2.58

Compound: CN1CCN(c2nc(Nc3ccccc3)nc(Nc3cccc(Nc4ccnc5cc(Cl)ccc45)c3)n2)CC1
IC50 (Plasmodium falciparum): 47.2 nM | Selectivity Index [1]: 223.4

Compound: CCN1CCN(c2nc(Nc3ccccc3)nc(Nc3ccc(Nc4ccnc5cc(Cl)ccc45)cc3)n2)CC1
IC50 (Plasmodium falciparum): 5.92 nM | Selectivity Index [1]: 192.66 | Activity (Plasmodium yoelii [3]): 100% | Activity (Plasmodium yoelii [4]): inactive | IC50 [10]: 2.69 µg/mL (≈ 4.87 µM)

Compound: CN1CCN(c2nc(Nc3ccccc3)nc(Nc3ccc(Nc4ccnc5cc(Cl)ccc45)cc3)n2)CC1
IC50 (Plasmodium falciparum): 5.85 nM | Selectivity Index [1]: 92.06

Compound: CCN1CCN(c2nc(Nc3ccc(C)cc3)nc(Nc3ccc(Nc4ccnc5cc(Cl)ccc45)cc3)n2)CC1
IC50 (Plasmodium falciparum): 11.9 nM | Selectivity Index [1]: 35.61

Compound: CN1CCN(c2nc(Nc3ccc(Nc4ccnc5cc(Cl)ccc45)cc3)nc(N3CCCCC3)n2)CC1
IC50 (Plasmodium falciparum): 34.8 nM | Selectivity Index [1]: 106.35

Compound: CCN(CC)CCNc1nc(Nc2ccccc2)nc(Nc2ccc(Nc3ccnc4cc(Cl)ccc34)cc2)n1
IC50 (Plasmodium falciparum): 60.4 nM | Selectivity Index [1]: 79.47

IC50 [10]: 3.65 µg/mL (≈ 11.4 µM)
Compound: CCN(CC)CCCC(C)Nc1ccnc2cc(Cl)ccc12 (centres undefined) [CHLOROQUINE]

Compound: Cc1ccccc1Nc1nc(Nc2ccc(Nc3ccnc4cc(Cl)ccc34)cc2)nc(NC2CCCCC2)n1
IC50 (Plasmodium falciparum): 163 nM | Selectivity Index [1]: 449.8

Compound: CCN(CC)CCNc1nc(Nc2ccc(C)cc2)nc(Nc2ccc(Nc3ccnc4cc(Cl)ccc34)cc2)n1
IC50 (Plasmodium falciparum): 82.8 nM | Selectivity Index [1]: 64.38

Compound: CNc1nc(Nc2ccc(C)cc2)nc(Nc2ccc(Nc3ccnc4cc(Cl)ccc34)cc2)n1
IC50 (Plasmodium falciparum): 6.41 nM | Selectivity Index [1]: 491.91 | Activity (Plasmodium yoelii [3]): 100% | Activity (Plasmodium yoelii [4]): inactive | IC50 [10]: 3.16 µg/mL (≈ 6.54 µM)

Compound: CNc1nc(Nc2ccc(Nc3ccnc4cc(Cl)ccc34)cc2)nc(Nc2ccccc2C)n1
IC50 (Plasmodium falciparum): 37.6 nM | Selectivity Index [1]: 240.35

Compound: Cc1ccc(Nc2nc(Nc3ccc(Nc4ccnc5cc(Cl)ccc45)cc3)nc(N3CCN(C)CC3)n2)cc1
IC50 (Plasmodium falciparum): 12.4 nM | Selectivity Index [1]: 36.39

Compound: Cc1ccc(Nc2nc(N)nc(Nc3ccc(Nc4ccnc5cc(Cl)ccc45)cc3)n2)cc1
IC50 (Plasmodium falciparum): 11.9 nM | Selectivity Index [1]: 134.89
